C2C12 statin: suppressors of statin myotoxicity in C2C12 myotubes, primary screen, cell-based, single point, plate reader. C2C12 myotubes + simvastatin, ATP luminescence, 48 h; scaled: DMSO 0, geranylgeraniol control 100. rescue of ATP level, % at 7.49 µM. actives 0.78% (n = 330,000). AID 602340, 2012;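 active means mean ATP rescue above about 67%, or every replicate alone reaching that limit, limit read from the data, passing the limit was not always enough; inconclusive means no clear call, values can overlap the other calls; inactive means mean under the limit and some replicate under it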;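 further: myotubes were challenged with 10 µM simvastatin during compound exposure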
DENV2 CPE: inhibitors of DENV2 cytopathic effect, primary screen, cell-based, plate reader, single concentration | DENV2-infected cells, cytopathic effect rescue | CPE inhibition, % at 9.99 µM | actives 1.7% (n = 350,000); in the data active means CPE inhibition above about 20%, passing the limit was not always enough; inconclusive means no clear call, values can overlap the other calls; tested in BHK-21 cells;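 further: 0% = median of neutral control wells and 100% = median of positive control wells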
Xi reactivation: activators of inactive X chromosome reactivation, primary screen, imaging, XiGFP fibroblasts, GFP high-content imaging, set 2; activation, % at 7.58 µM; XiGFP mouse fibroblasts, % GFP-positive cells imaging, 3 d; cells co-treated with 5-aza-dC sensitizer; scaled so ellipticine positive control = 100%; actives 0.055% (n = 360,000); AID 743238, 2013;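 active means mean normalized replicate activation at least 10% and every replicate at or above 10%; inconclusive means only one of the two criteria met; inactive means mean below 10% and not all replicates reach 10%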;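 further: 0% = median of on-plate neutral control wells and 100% = ellipticine 6 µM median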
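System: 68-5-11 XiGFP fibroblast line; Timing: 3 days compound exposure; Compound dosing: one concentration, pinned; Benchmarks: positive control ellipticine, 6 µM final; Buffer or medium: DMEM containing 5-aza-dC.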
Cneo AK release: Cryptococcus neoformans cell lysis inducers, primary screen, AK release luminescence, single concentration. lysis activity, % at 15 µM. actives 0.2% (n = 360,000). C. neoformans lysis, adenylate kinase release luminescence, 4 h; normalised: neutral wells 0, clomiphene wells 100;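 active means mean lysis activity across replicates of at least 80%, whatever share of replicates individually reach that level; inactive means mean lysis activity below 80%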
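Material: C. neoformans cells | Amount: Yeast cell density of 5 × 10^6 cells/mL | Medium: Fresh YPD growth medium | Dosing: Single dose | Times: Static 4 h at 37 °C with compound, 1 h detection | Detection: AK luminescence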
* = called active by the depositor. The list is not random: actives were taken first. Their share in the collection is about 2.1%.

For COc1ccc(S(=O)(=O)N(C)C[C@@H]2Oc3c(NC(=O)CCCCCC(=O)Nc4ccccc4N)cccc3C(=O)N([C@H](C)CO)C[C@H]2C)cc1 the results were DENV2 CPE 32* and Xi reactivation 0.
For O=C(CN1CCOCC1)N1CCN(c2nnc(-c3ccccc3)c3ccccc23)CC1 the results were C2C12 statin 115* and Cneo AK release 1.
`Cc1ccc(S(=O)(=O)N(C)C[C@@H]2OCCCC[C@H](C)Oc3ccc(NS(=O)(=O)c4c(C)noc4C)cc3C(=O)N([C@@H](C)CO)C[C@@H]2C)cc1` gave DENV2 CPE 81*, Xi reactivation 0 and Cneo AK release -2.
For Cc1ccc(S(=O)(=O)Nc2ccc3c(c2)C(=O)N([C@H](C)CO)C[C@@H](C)[C@@H](CN(C)C(=O)Nc2c(C)noc2C)OCCCC[C@@H](C)O3)cc1 the results were DENV2 CPE -15, Xi reactivation 0 and Cneo AK release 2.
COc1cccc(CNC(=O)C[C@@H]2C=C[C@H](NC(=O)C3CCC3)[C@H](CO)O2)c1 was read as C2C12 statin -3, DENV2 CPE -1, Xi reactivation 0 and Cneo AK release -15.
Screening O[C@@H]1CN(Cc2cccs2)[C@@H](c2ccccc2)C[C@H]1n1cc(-c2ccc(F)cc2)nn1 returned C2C12 statin 8, DENV2 CPE 51*, Xi reactivation 0 and Cneo AK release -1.
For CC(C)(C)[S@](=O)N1Cc2cc(C(=O)N3CCCCC3)nc(-c3cccc(C4=CCCC4)c3)c2[C@@H]1CCO the results were DENV2 CPE 26* and Xi reactivation 0.
`C[C@H]1CCCCO[C@@H](CN(C)C)[C@@H](C)CN([C@@H](C)CO)C(=O)c2cc(NC(=O)CCCN(C)C)ccc2O1` gave C2C12 statin 5, DENV2 CPE -4, Xi reactivation 0 and Cneo AK release 1.
`Cc1ccc(NC(=O)CSC(C)C(=O)OCC(=O)N2CCN(C(=O)c3ccco3)CC2)cc1` (stereo not given) gave C2C12 statin 2, DENV2 CPE 86*, Xi reactivation 0 and Cneo AK release -9.
Clc1ccc2nc(CSc3nncn3-c3ccccc3)cn2c1 was read as C2C12 statin 2 and Cneo AK release 4.
For CN1[C@H](C(=O)NC2Cc3ccccc3C2)[C@@H](CO)[C@@H]2Cn3c(ccc(-c4ccccc4)c3=O)[C@@H]21 the results were C2C12 statin 20, DENV2 CPE -4, Xi reactivation 0 and Cneo AK release 0.
For CC(=O)N1Cc2cc(C(=O)NCc3cc(F)cc(F)c3)nc(-c3cccc(C4=CCCC4)c3)c2[C@H]1CCO the results were DENV2 CPE -13.
C[C@@H]1CN([C@@H](C)CO)C(=O)c2cc(NC(=O)NC3CCCCC3)ccc2O[C@@H](C)CCCCO[C@@H]1CN(C)C(=O)c1ccccc1 was read as C2C12 statin -35, DENV2 CPE -5, Xi reactivation 0 and Cneo AK release -4.
`O=C1[C@H]2[C@@H](c3ccccc3)N[C@]3(CCCN(Cc4ccc(Br)cc4)C3=O)[C@H]2C(=O)N1Cc1ccccc1` gave C2C12 statin 1, DENV2 CPE -2, Xi reactivation 0 and Cneo AK release -1.
COCC(=O)Nc1ccc2c(c1)OC[C@H](C)N(C(=O)CC1CC1)C[C@H](C)[C@@H](OC)CN(C)C2=O was read as DENV2 CPE -9 and Xi reactivation 0.
For O=C(c1ccccn1)N1CC2(C1)[C@H](c1ccccc1)[C@H](CO)N2Cc1ccc(F)cc1 the results were DENV2 CPE 4 and Xi reactivation 0.
`O=C(CC1CC1)N1CC2(C1)[C@@H](c1ccccc1)[C@@H](CO)N2C(=O)c1cnccn1` gave DENV2 CPE 32* and Xi reactivation 0.
`OC[C@H]1[C@@H]2c3ccccc3NC[C@@H]2N1CC1CCOCC1` gave C2C12 statin 13, DENV2 CPE 22*, Xi reactivation 0 and Cneo AK release -3.
C[C@H]1CCCCO[C@H](CN(C)C(=O)NC2CCCCC2)[C@@H](C)CN([C@@H](C)CO)C(=O)c2cc(NC(=O)Nc3ccc(F)cc3)ccc2O1 was read as DENV2 CPE 32* and Xi reactivation 0.
`O=C(C[C@H]1CC[C@H](NC(=O)c2ccccc2)[C@H](CO)O1)NCCc1ccncc1` gave C2C12 statin 4, DENV2 CPE 6, Xi reactivation 0 and Cneo AK release 0.
